Most compounds without a hit are left out; they make up all but 2% or so of the library.
HCV NS3 hel inh – HCV NS3 helicase inhibition | NS3 helicase DNA unwinding, Cy5 molecular beacon fluorescence | inhibition, % at 10.9 µM | hit rate 0.56% among 290,000;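 active means inhibition above the mean of all tested compounds plus 3 SD, set per campaign, cut at about 35% in these data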;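 further: 0% = DMSO wells and 100% = thioflavine S control wells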
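System: NS3 helicase fragment of HCV / Schedule: 1 h at 25 °C / Control set: DMSO alone as 0% and 110 µM thioflavine S as 100% / Reagent: Cy5/quencher beacon DNA duplex and ATP to start / Technique: Cy5 fluorescence / Replication: singlicate / Evaluation: % inhibition of end-to-start signal ratio versus controls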
PABP polyA inh – PABP-poly(A) binding inhibition; hit rate 1% among 290,000; inhibition, % at 35 µM; P11940; PABP-poly(A) RNA binding, fluorescence polarization;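 further: calls also rest on retests at 20 µM and on dose response follow-up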
core dimer inh – blocks dimerization of HCV core protein. TR-FRET GST/Flag-core106 dimerization, 1536-well. inhibition, % at 5 µM. hit rate 0.33% among 300,000;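 active means inhibition above the mean of all tested compounds plus 3 SD, set per screening campaign, cut at about 45% in these data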
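Material: GST/Flag-tagged HCV core106 proteins. Incubation: 4 h, 22.5 °C incubation. Read-out basis: inhibition (%) from 671 over 617 nm ratio. Measured by: TR-FRET, excitation 340 nm, emission 617 and 671 nm.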
eIF4H FP inh – inhibitors of RNA binding by human eIF4H; Q15056; eIF4H fluorescence polarization binding assay; inhibition, % at 35 µM; hit rate 0.94% among 290,000;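 further: calls also rest on retests at 20 µM and on dose response follow-up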
MLLE-PAM2 inh – blocks PAM2 peptide binding to the PABP1 MLLE domain | GST-MLLE / FITC-PAM2 fluorescence polarization | inhibition, % at 20 µM | hit rate 0.36% among 360,000; in the data active means inhibition above about 35%, passing the limit was not always enough;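 further: plate controls were DMSO wells with GST-MLLE for no effect and wells lacking GST-MLLE protein for full effect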
DNA FID counter – fluorescent intercalator displacement, NS3 helicase counter-screen; DNA fluorescent intercalator displacement, fluorescence; inhibition, % at 7.9 µM; AID 1845; hit rate 0.17% among 290,000; in the data active means inhibition above about 37%;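 further: 0% = vehicle and 100% = reference compound; higher means more ethidium bromide displaced from hairpin DNA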
Active calls of the source: *. Unless noted, how the calls were made is not given here.

What do the screens show for `NC(=O)COc1ccc(/C=N\NC(=O)CC(=O)NCCc2ccccc2)cc1`?
HCV NS3 hel inh: -2; PABP polyA inh: 7; core dimer inh: 4; eIF4H FP inh: -15; MLLE-PAM2 inh: 1; DNA FID counter: -9

What do the screens show for `Cc1cc([N+](=O)[O-])cc2c1NC(c1ccccn1)C1CC=CC21` (centres undefined)?
HCV NS3 hel inh: 9; PABP polyA inh: 15; core dimer inh: 49*; eIF4H FP inh: 36; MLLE-PAM2 inh: 11; DNA FID counter: -2

How did O=[N+]([O-])c1cc(/C=N/Nc2nc3ccccc3[nH]2)c(O)cc1O do in these assays?
HCV NS3 hel inh: 21; PABP polyA inh: 8.4*; core dimer inh: -45; eIF4H FP inh: 80*; DNA FID counter: 0

How did CC(=O)c1c(N2CCN(c3ccccn3)CC2)nc(=S)n(-c2ccccc2)c1C do in these assays?
HCV NS3 hel inh: -1; PABP polyA inh: 1.9*; core dimer inh: -7; eIF4H FP inh: inconclusive; MLLE-PAM2 inh: 16; DNA FID counter: -20

Results for Cc1ccc(C)n1-c1cccc(N)c1 ?
HCV NS3 hel inh: 1; PABP polyA inh: 27; core dimer inh: 64*; eIF4H FP inh: 36; DNA FID counter: 3

Results for C=CCn1c(SCC(=O)NCC2CCCO2)nnc1-c1ccncc1 (centres undefined) ?
MLLE-PAM2 inh: -6

How did CC(=O)Nc1cccc(-c2csc(C(C)(NC(C)=O)c3ccccc3)n2)c1 (centres undefined) do in these assays?
MLLE-PAM2 inh: -8

What do the screens show for `Cc1ccc(S(=O)(=O)N2CCC(C(=O)OCC(=O)N3CC(C)CC(C)C3)CC2)cc1C` (centres undefined)?
core dimer inh: 8; MLLE-PAM2 inh: -1

Results for CCn1c2ccccc2c2cc(N)ccc21 ?
HCV NS3 hel inh: -3; PABP polyA inh: 56*; core dimer inh: -6; eIF4H FP inh: 72*; MLLE-PAM2 inh: -25; DNA FID counter: -3

What do the screens show for `CCN1C=C(Cc2cccs2)C2=C(C1)C(c1cccs1)C(C#N)=C(N)O2` (centres undefined)?
HCV NS3 hel inh: 20; PABP polyA inh: 67*; core dimer inh: 39; eIF4H FP inh: 93*; MLLE-PAM2 inh: -21; DNA FID counter: -16

How did O=C1CCC(=O)N1c1ccc(-c2nc3ccccc3s2)cc1 do in these assays?
HCV NS3 hel inh: 13; PABP polyA inh: 0; core dimer inh: 0; eIF4H FP inh: 61*; MLLE-PAM2 inh: 2; DNA FID counter: -4

How did CCOC(=O)C1=C(C(C)=O)C(c2cccnc2)C(C#N)=C(N)O1 (centres undefined) do in these assays?
HCV NS3 hel inh: 2; PABP polyA inh: 72*; core dimer inh: 4; eIF4H FP inh: 55*; MLLE-PAM2 inh: 20; DNA FID counter: 3

Results for COC(=O)C1=C(C)N(Cc2ccccc2)C(=NCCc2ccccn2)N[C@H]1c1cccc(F)c1 ?
HCV NS3 hel inh: -113; PABP polyA inh: 66*; core dimer inh: -4; eIF4H FP inh: 24*; MLLE-PAM2 inh: -77; DNA FID counter: 26

Results for CN(C)CCNC(=O)C1(O)c2cc(Br)ccc2NC(=O)N1c1ccc(Cl)cc1 (centres undefined) ?
HCV NS3 hel inh: 15; PABP polyA inh: 13; core dimer inh: 4; eIF4H FP inh: 3; MLLE-PAM2 inh: 9; DNA FID counter: -2

What do the screens show for `Cc1noc(C)c1-c1ccc(C(=O)NCc2cccs2)c2occc12`?
MLLE-PAM2 inh: -18

What do the screens show for `Cc1ccc(NC(=O)CN(C)CC(=O)Nc2ccccc2C#N)cc1`?
HCV NS3 hel inh: -5; PABP polyA inh: 60; core dimer inh: -2; eIF4H FP inh: active; MLLE-PAM2 inh: 15; DNA FID counter: -13

How did CCOC(=O)c1c(NC(=O)CSc2nnnn2-c2ccccc2)sc2c1CCC(C)C2 (centres undefined) do in these assays?
HCV NS3 hel inh: 2; PABP polyA inh: -9; core dimer inh: 3; eIF4H FP inh: -12; MLLE-PAM2 inh: -6; DNA FID counter: -1

What do the screens show for `CCN1CCc2c(C#N)c(N3CCOCC3)nc(NCc3ccccc3)c2C1`?
HCV NS3 hel inh: -5; PABP polyA inh: 36; eIF4H FP inh: 28; MLLE-PAM2 inh: 3; DNA FID counter: 3

Results for CCN(CC)S(=O)(=O)c1ccc(C)c(NC(=S)Nc2cccc(S(=O)(=O)N3CCCCCC3)c2)c1 ?
HCV NS3 hel inh: 1; PABP polyA inh: -2; core dimer inh: -2; eIF4H FP inh: -5; MLLE-PAM2 inh: 37*; DNA FID counter: -4

How did Cc1ccc(S(=O)(=O)N(C)C[C@@H]2Oc3ccc(NS(C)(=O)=O)cc3CC(=O)N([C@H](C)CO)C[C@@H]2C)cc1 do in these assays?
MLLE-PAM2 inh: -3

Results for N#Cc1c(-c2cccc(Cl)c2)[nH]c(=S)[nH]c1=O ?
HCV NS3 hel inh: 12; PABP polyA inh: 4; core dimer inh: 5; eIF4H FP inh: 0; MLLE-PAM2 inh: 53*; DNA FID counter: -5

What do the screens show for `O=C(/C=C/c1ccco1)NC(=S)Nc1cc(C(F)(F)F)ccc1N1CCOCC1`?
HCV NS3 hel inh: -8; PABP polyA inh: active; core dimer inh: 38; eIF4H FP inh: 79; MLLE-PAM2 inh: -4; DNA FID counter: -4

What do the screens show for `Cc1cc(C(=O)CSc2nc(N)cc(N)n2)c(C)n1C1CC1`?
HCV NS3 hel inh: 11; PABP polyA inh: -9; core dimer inh: 19; eIF4H FP inh: 81*; MLLE-PAM2 inh: 1; DNA FID counter: -7

How did O=C(NCc1ccccc1)C1=C[C@@H](c2ccc(Br)cc2)C[C@@H](OCCCCO)O1 do in these assays?
HCV NS3 hel inh: 4; PABP polyA inh: 6; core dimer inh: 4; eIF4H FP inh: -8; MLLE-PAM2 inh: -1; DNA FID counter: -22

Results for CCN(CCCNC(=O)C1CCN(S(=O)(=O)CC)CC1)c1cccc(C)c1 ?
HCV NS3 hel inh: -5; PABP polyA inh: 28*; core dimer inh: -4; eIF4H FP inh: 90*; MLLE-PAM2 inh: 16; DNA FID counter: -9

How did Cc1ccc(F)cc1NC(=O)C1C2CCC(O2)C1C(=O)O (centres undefined) do in these assays?
HCV NS3 hel inh: 4; PABP polyA inh: -13; core dimer inh: -9; eIF4H FP inh: -7; MLLE-PAM2 inh: -13; DNA FID counter: 5

How did Cc1c(C(=O)NCc2ccc(C(F)(F)F)cc2)sc(=O)n1Cc1ccc(S(=O)(=O)N(C)C)cc1 do in these assays?
MLLE-PAM2 inh: 1

Results for Cc1cc(SCC(=O)NC(=O)NCc2ccco2)nc2ccccc12 ?
HCV NS3 hel inh: 13; PABP polyA inh: 13; core dimer inh: 22; eIF4H FP inh: -6; MLLE-PAM2 inh: 7; DNA FID counter: -16

What do the screens show for `COc1ccc(NC(=O)C2Cc3c(-c4cccc(C(N)=O)c4)ccnc3O2)cc1` (centres undefined)?
MLLE-PAM2 inh: 3

Results for O=C(Nc1cccc(Oc2ccc(C(=O)O)c(C(=O)O)c2)c1)c1ccc(-c2ccccc2)cc1 ?
HCV NS3 hel inh: 24; PABP polyA inh: 13; core dimer inh: 40; eIF4H FP inh: 66*; MLLE-PAM2 inh: 3; DNA FID counter: -8
